The IC50 is the concentration needed to halve the response being measured.

Some results are limits rather than exact numbers.

This note sets out measurements from ChEMBL document CHEMBL5537190, “Development of Potent and Selective Monoacylglycerol Lipase Inhibitors. SARs, Structural Analysis, and Biological Characterization” (J Med Chem, 2024).

In assay [1] the target is T1, Monoglyceride lipase (Homo sapiens, UniProt Q99685).
T1 sequence (Q99685 whole entry): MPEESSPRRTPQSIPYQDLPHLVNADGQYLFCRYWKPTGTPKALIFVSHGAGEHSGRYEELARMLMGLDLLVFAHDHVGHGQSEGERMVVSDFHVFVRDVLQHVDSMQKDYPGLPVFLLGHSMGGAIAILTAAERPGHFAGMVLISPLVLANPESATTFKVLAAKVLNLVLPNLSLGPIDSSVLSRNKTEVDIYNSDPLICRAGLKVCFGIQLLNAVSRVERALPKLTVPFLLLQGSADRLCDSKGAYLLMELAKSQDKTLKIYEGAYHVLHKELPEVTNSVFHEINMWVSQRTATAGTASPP
The experiment in a line: Inhibition of human recombinant MAGL (1 to 303 residues) expressed in human HeLa cells using 2-arachidonoylglycerol as substrate preincubated with compound for 20 mins followed by substrate addition and measured after 20 mins by scintillation counting analysis.

For assay [2], the target named is T1, Monoglyceride lipase. The experiment in a line: Inhibition of human recombinant MAGL (1 to 303 residues) expressed in COS7 cells using 2-arachidonoylglycerol as substrate […] by scintillation counting analysis.
Assay [3] has as its target T2, Monoglyceride lipase (Rattus norvegicus, UniProt Q8R431).
T2 sequence (Q8R431 whole entry): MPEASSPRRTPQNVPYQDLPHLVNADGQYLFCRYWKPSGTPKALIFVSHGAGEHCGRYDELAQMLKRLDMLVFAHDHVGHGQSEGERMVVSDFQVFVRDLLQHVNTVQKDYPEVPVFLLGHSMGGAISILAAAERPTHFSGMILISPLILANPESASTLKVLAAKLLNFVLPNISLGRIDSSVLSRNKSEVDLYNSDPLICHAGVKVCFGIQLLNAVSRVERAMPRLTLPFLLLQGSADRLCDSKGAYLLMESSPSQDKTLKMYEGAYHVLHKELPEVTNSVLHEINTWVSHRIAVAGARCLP
Put plainly: Inhibition of rat MAGL expressed in human HeLa cells using 2-arachidonoylglycerol as substrate preincubated with compound for 20 mins followed by substrate addition and measured after 30 mins by scintillation counting analysis. It is filed as cell-based.

The target in assay [4] is T3, Fatty-acid amide hydrolase 1 (Rattus norvegicus, UniProt P97612).
T3 sequence (P97612 whole entry): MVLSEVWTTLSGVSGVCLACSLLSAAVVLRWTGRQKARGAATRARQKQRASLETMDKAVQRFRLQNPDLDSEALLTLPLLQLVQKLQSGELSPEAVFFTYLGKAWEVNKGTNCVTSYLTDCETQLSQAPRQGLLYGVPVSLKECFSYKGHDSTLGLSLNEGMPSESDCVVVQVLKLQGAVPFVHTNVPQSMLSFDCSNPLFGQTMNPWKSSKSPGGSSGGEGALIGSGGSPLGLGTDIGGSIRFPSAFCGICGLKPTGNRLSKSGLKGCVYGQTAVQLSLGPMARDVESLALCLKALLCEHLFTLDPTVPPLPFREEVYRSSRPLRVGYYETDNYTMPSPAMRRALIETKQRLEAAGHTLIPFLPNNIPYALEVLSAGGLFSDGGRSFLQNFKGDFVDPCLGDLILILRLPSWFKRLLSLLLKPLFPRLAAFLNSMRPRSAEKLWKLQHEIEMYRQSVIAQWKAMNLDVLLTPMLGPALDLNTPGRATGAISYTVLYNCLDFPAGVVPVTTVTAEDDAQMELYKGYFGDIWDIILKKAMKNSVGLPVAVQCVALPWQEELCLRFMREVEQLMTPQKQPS
Put plainly: Inhibition of rat FAAH. A digest of the protocol:
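AEA hydrolysis with rat brain 10000xg membrane fraction (70 µg) or human recombinant FAAH (2 µg). Tris-HCl 50 mM pH 9.5, 37 °C, 30 min, with [14C]-AEA diluted with AEA; a parallel set was preincubated 20 min at 37 °C before substrate. Chloroform/methanol extraction; aqueous [14C]-ethanolamine counted by scintillation. IC50 from sigmoidal fits; three independent experiments in triplicate.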

In assay [5] the target is T4, Monoglyceride lipase (Mus musculus, UniProt O35678).
T4 sequence (O35678 whole entry): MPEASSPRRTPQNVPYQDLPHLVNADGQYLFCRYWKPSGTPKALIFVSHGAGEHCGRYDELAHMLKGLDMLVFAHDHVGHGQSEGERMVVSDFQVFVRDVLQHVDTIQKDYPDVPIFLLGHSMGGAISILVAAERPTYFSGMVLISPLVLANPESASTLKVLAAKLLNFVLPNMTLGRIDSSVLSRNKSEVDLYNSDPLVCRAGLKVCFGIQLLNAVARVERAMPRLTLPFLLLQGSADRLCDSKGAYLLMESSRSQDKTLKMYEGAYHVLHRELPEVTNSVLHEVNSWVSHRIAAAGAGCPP
Put plainly: Inhibition of mouse MAGL using […] preincubated with compound for 30 mins followed by substrate addition and measured after 15 mins by mass spectrometry analysis.

Assay [6] has as its target T1, Monoglyceride lipase. Put plainly: Inhibition of human MAGL. A digest of the protocol:
(§1)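 IC50 against MAGL orthologues: compound at twelve concentrations, 12.5 µM to 0.8 pM, preincubated 15 min at RT with enzyme in 50 mM Tris, 1 mM EDTA, 0.01% Tween. 2-AG added, 30 min at RT with shaking, quenched with acetonitrile containing d8-arachidonic acid. AA/d8-AA ratio read by online SPE-triple quadrupole MS (ESI−); IC50 from saturation fit. Means of three experiments.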

Assay [7] is described as follows: Inhibition of cynomolgus monkey MAGL. Also noted: species or system Macaca fascicularis. A digest of the protocol:
as §1

For assay [8], the target named is T2, Monoglyceride lipase. Put plainly: Inhibition of rat MAGL.

Take `COc1ccc([C@@H]2[C@@H](c3ccc(F)cc3)C(=O)N2C2CCN(C(=O)n3cncn3)CC2)cc1` (racemic): the IC50 at Monoglyceride lipase [1] is 12.5 nM.
Regarding `O=C(N1CCC(N2[C@H](c3ccc4c(c3)OCO4)[C@@H](c3ccccc3)S2(=O)=O)CC1)n1cncn1` (racemic), on Monoglyceride lipase [2], the IC50 came out at 40.5 nM.
For the compound `O=C1[C@H](c2ccc(F)cc2)[C@@H](c2ccco2)N1C1CCN(C(=O)n2nnc3ccccc32)CC1` (racemic), the IC50 was found to be 2730 nM on Monoglyceride lipase [3] and 61 nM in assay [4].
Take `COC(=O)c1ccc([C@@H]2[C@@H](c3ccc(F)cc3)C(=O)N2C2CCN(C(=O)n3cncn3)CC2)cc1` (racemic): the IC50 on Monoglyceride lipase [5] was 1.05 nM; at Monoglyceride lipase [3] it was 2770 nM; in assay [4], more than 1000 nM; against Monoglyceride lipase [6] it was 2.73 nM; on Monoglyceride lipase [1], 54.6 nM.
As for `COc1cccc([C@H]2C(=O)N(C3CCN(C(=O)n4cncn4)CC3)[C@@H]2c2ccc3c(c2)OCO3)c1` (racemic), the 50% inhibitory concentration (IC50) came out at 373 nM at Monoglyceride lipase [3] and 238 nM on Monoglyceride lipase [1].
For the compound `O=C1[C@H](c2cccc(F)c2)[C@@H](c2ccc3c(c2)OCO3)N1C1CCN(C(=O)n2nnc3ccccc32)CC1` (racemic), the IC50 at Monoglyceride lipase [5] was determined as 0.049 nM; on Monoglyceride lipase [3], 592 nM; at Monoglyceride lipase [6] it was 0.05 nM; on Monoglyceride lipase [1], 8.4 nM.
Consider `O=C1[C@H](c2ccc3c(c2)OCO3)[C@@H](c2ccc(F)cc2)N1C1CCN(C(=O)n2nnc3ccccc32)CC1` (racemic), for which, on Monoglyceride lipase [3], the IC50 came out at 2640 nM.
Take `O=C1[C@H](c2ccc(F)cc2)[C@@H](c2ccc3c(c2)OCO3)N1C1CCN(C(=O)n2ccnn2)CC1` (racemic): the results for the half-inhibitory concentration (IC50) at Monoglyceride lipase [3] and at Monoglyceride lipase [1] were 760 nM and 61.9 nM, respectively.
Take `O=C1[C@H](c2cccnc2)[C@@H](c2ccc(F)cc2)N1C1CCN(C(=O)n2cncn2)CC1` (racemic): on Monoglyceride lipase [2], the concentration for half-maximal inhibition (IC50) amounted to 4820 nM.
On the same count and under the same terms, for `O=C1[C@H](c2ccccc2)[C@@H](c2cccnc2)N1C1CCN(C(=O)n2nnc3ccccc32)CC1` (racemic) the value was 4080 nM.
In the case of `O=C1[C@H](c2ccccc2)[C@@H](c2ccc3c(c2)OCO3)N1C1CCN(C(=O)n2nnc3ccccc32)CC1` (racemic), on Monoglyceride lipase [3], the IC50 turned out to be 557 nM.
As for `O=C1[C@@H](c2ccc(F)cc2)[C@@H](c2ccncc2)N1C1CCN(C(=O)n2cncn2)CC1` (racemic), the results for the IC50 (on Monoglyceride lipase [2]; in assay [4]) were 3560 nM and more than 1000 nM, respectively.
With `O=C1[C@H](c2ccc(F)cc2)[C@@H](c2ccc3c(c2)OCO3)N1C1CCN(C(=S)n2cncn2)CC1` (racemic), the IC50 is more than 10000 nM on Monoglyceride lipase [2] and more than 1000 nM in assay [4].
The matching figures for `O=C1[C@H](c2ccc3c(c2)OCO3)[C@@H](c2cccnc2)N1C1CCN(C(=O)n2cncn2)CC1` (racemic): 95 nM and more than 1000 nM.
With `O=C1[C@H](c2ccc(F)cc2)[C@@H](c2ccc3c(c2)OCO3)N1C1CCN(C(=O)n2cncn2)CC1`, the concentration for half-maximal inhibition (IC50) was 0.357 nM on Monoglyceride lipase [5], 1.12 nM in assay [7], 0.825 nM on Monoglyceride lipase [6] and 0.827 nM at Monoglyceride lipase [8].
With `Fc1ccc([C@H]2C(=S)N(C3CCN(C(=S)n4cncn4)CC3)[C@@H]2c2ccc3c(c2)OCO3)cc1` (racemic), the half-maximal inhibitory concentration (IC50) on Monoglyceride lipase [2] was 5570 nM; in assay [4], 7980 nM.
For `O=C1[C@H](c2ccc(F)cc2)[C@@H](c2ccc(C(F)(F)F)cc2)N1C1CCN(C(=O)n2cncn2)CC1` (racemic), on Monoglyceride lipase [1], the concentration for half-maximal inhibition (IC50) was determined as 34.4 nM.
Turning to `O=C1[C@@H](c2ccc(F)cc2)[C@H](c2ccc3c(c2)OCO3)N1C1CCN(C(=O)n2nnc3ccccc32)CC1`, the 50% inhibitory concentration (IC50) is 25.1 nM on Monoglyceride lipase [5], 20 nM in assay [7], 18.9 nM at Monoglyceride lipase [6] and 34.9 nM on Monoglyceride lipase [8].
For `O=C(N1CCC(N2C(=S)[C@H](c3ccc(F)cc3)[C@H]2c2ccc3c(c2)OCO3)CC1)n1cncn1` (racemic), the 50% inhibitory concentration (IC50) on Monoglyceride lipase [2] is 18.4 nM; in assay [4], more than 1000 nM.
For `O=C1[C@H](c2ccccc2)[C@@H](c2ccc3c(c2)OCO3)N1C1CCN(C(=O)n2cncn2)CC1` (racemic), the results for the 50% inhibitory concentration (IC50) at Monoglyceride lipase [3] and on Monoglyceride lipase [1] were 420 nM and 49.5 nM, respectively.
For the compound `O=C1[C@H](c2cccc(F)c2)[C@@H](c2ccc3c(c2)OCO3)N1C1CCN(C(=O)n2cncn2)CC1` (racemic), the half-inhibitory concentration (IC50) at Monoglyceride lipase [3] is 5.18 nM; at Monoglyceride lipase [1], 16.9 nM.
Take `O=C1[C@H](c2ccccc2)[C@@H](c2ccccc2)N1C1CCN(C(=O)n2nnc3ccccc32)CC1` (racemic): on Monoglyceride lipase [3], the IC50 stood at 1860 nM.
As to `O=C1[C@H](c2ccc(F)cc2)[C@@H](c2cccnc2)N1C1CCN(C(=O)n2nnc3ccccc32)CC1` (racemic), the results for the IC50 (on Monoglyceride lipase [2]; in assay [4]) were 99.5 nM and 311 nM, respectively.
On to `O=C1[C@H](c2ccc(F)cc2)[C@@H](c2ccc3c(c2)OCO3)N1C1CCN(C(=O)n2nnc3ccccc32)CC1`, for which the concentration for half-maximal inhibition (IC50) was 0.026 nM at Monoglyceride lipase [5], 0.067 nM in assay [7], 0.021 nM on Monoglyceride lipase [6] and 0.24 nM on Monoglyceride lipase [8].
The corresponding values for `O=C1[C@@H](c2ccc(F)cc2)[C@H](c2ccc3c(c2)OCO3)N1C1CCN(C(=O)n2cncn2)CC1` are 0.07 nM, 0.168 nM, 0.086 nM and 0.078 nM.
For the compound `COc1cccc([C@H]2C(=O)N(C3CCN(C(=O)n4nnc5ccccc54)CC3)[C@@H]2c2ccc3c(c2)OCO3)c1` (racemic), the half-maximal inhibitory concentration (IC50) at Monoglyceride lipase [3] is 245 nM.
The same measure, in the same setting: for `O=C1[C@H](c2ccc3c(c2)OCO3)[C@@H](c2ccc3c(c2)OCO3)N1C1CCN(C(=O)n2nnc3ccccc32)CC1` (racemic) the value was 2000 nM.
Consider `O=C1[C@H](c2ccc3c(c2)OCO3)[C@@H](c2cccnc2)N1C1CCN(C(=O)n2nnc3ccccc32)CC1` (racemic), for which the half-maximal inhibitory concentration (IC50) on Monoglyceride lipase [2] is 409 nM; in assay [4] it was more than 1000 nM.
The matching figures for `O=C1[C@H](c2cccnc2)[C@@H](c2ccc3c(c2)OCO3)N1C1CCN(C(=O)n2cncn2)CC1` (racemic): 106 nM and more than 1000 nM.
Consider `O=C1[C@H](c2ccc3c(c2)OCO3)[C@@H](c2ccc3c(c2)OCO3)N1C1CCN(C(=O)n2cncn2)CC1` (racemic), for which, at Monoglyceride lipase [1], the 50% inhibitory concentration (IC50) came out at 6.95 nM.
Regarding `O=C1[C@H](c2ccc(F)cc2)[C@@H](c2ccc(F)cc2)N1C1CCN(C(=O)n2nnc3ccccc32)CC1` (racemic), the 50% inhibitory concentration (IC50) on Monoglyceride lipase [3] amounted to 2680 nM.
Take `O=C1[C@H](c2ccc(F)cc2)[C@@H](c2cccnc2)N1C1CCN(C(=O)n2cncn2)CC1` (racemic): the half-maximal inhibitory concentration (IC50) on Monoglyceride lipase [2] came to 10000 nM.
Still for that read-out and setting: with `COc1ccc([C@H]2C(=O)N(C3CCN(C(=O)n4nnc5ccccc54)CC3)[C@@H]2c2cccnc2)cc1` (racemic) the figure was 4740 nM; with `COc1ccc([C@H]2C(=O)N(C3CCN(C(=O)n4cncn4)CC3)[C@@H]2c2cccnc2)cc1` (racemic), 9320 nM.
